Assay results from publication PMC10921549 (Journal of Agricultural and Food Chemistry, 2024).

What was measured:
[1] = target: T1, OR8H1 (Homo sapiens, UniProt Q8NGG4); assay: HEK-293 cell-based cAMP luminescence; details: for agonist validation by concentration–response relation on OR8H1: human OR8H1; for KFO library screening response of OR8H1 (2σ-threshold): each KFO 300 μmol/L, normalized to OR8H1 response to 30 μmol/L TDN
T1 sequence (Q8NGG4 1-311): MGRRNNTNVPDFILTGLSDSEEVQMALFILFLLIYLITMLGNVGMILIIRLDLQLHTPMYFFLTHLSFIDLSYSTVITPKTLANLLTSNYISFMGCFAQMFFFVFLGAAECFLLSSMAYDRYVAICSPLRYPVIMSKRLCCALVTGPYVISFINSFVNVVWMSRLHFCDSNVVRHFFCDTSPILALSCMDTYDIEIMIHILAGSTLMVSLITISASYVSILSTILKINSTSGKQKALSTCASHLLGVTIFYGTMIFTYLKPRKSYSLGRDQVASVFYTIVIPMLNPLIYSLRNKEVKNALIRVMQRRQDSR
Method in brief: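 In HEK-293 cells expressing recombinant human OR8H1 with GloSensor cAMP luciferase, each of 180 GC-pure food odorants is applied at 300 μmol/L (n = 1, triplicate). After basal subtraction, mock is subtracted and responses are normalized to the 30 μmol/L reference agonist signal; the hit threshold is 2σ. For concentration–response, EC50 comes from a nonlinear Hill fit (slope ≤2.9, weighted by 0.1/SD). Results are mean ± SD.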

[2] = test system: OR2W1; details: present study and ref 50; cited from earlier work
[3] = cited from earlier work
[4] = test system: ptOR8H1; assay: HEK-293 cAMP luminescence assay, chimp ortholog ptOR8H1; format: cell-based, Pan troglodytes (chimpanzee); details: for response of chimp orthologue (concentration–response): ptOR8H1
Method in brief: (§1)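 HEK-293 cells (37 °C, 5% CO2, 100% humidity; high-glucose DMEM, 10% FBS, 2 mM L-glutamine, penicillin/streptomycin) transiently express the OR ortholog with a GloSensor cAMP luciferase, and luminescence is read after odorant application. Basal signal is subtracted, data are normalized to a reference odorant–receptor maximum, and mock is subtracted. EC50 comes from a Hill fit weighted by 0.1/SD, with slope ≤2.9. Results are mean ± SD; surface expression is checked by flow cytometry.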

[5] = test system: ecOR8H1; assay: HEK-293 cAMP luminescence assay, horse ortholog ecOR8H1; format: cell-based, Equus caballus (horse)
Method in brief: as §1

[6] = test system: 386 human OR types and 380 of their most frequent variants; assay: Screening of TDN against OR library of 766 cDNAs; format: cell-based; details: 100 μmol/L TDN, 766 OR cDNAs

## CC(=O)c1ccc2ccccc2c1 [2-acetylnaphthalene]
[1]
  agonist validation by concentration–response relation on OR8H1: agonist for OR8H1

## CC(=O)OCCc1ccccc1 [2-phenylethyl acetate]
[1]
  KFO library screening response of OR8H1 (2σ-threshold): did not activate OR8H1

## C=C(C)c1ccc(C)cc1 [Compound 1, 1-methyl-4-(prop-1-en-2-yl)benzene]
[1]
  EC50: 336 ± 74.9 µM

## C=CCc1ccc(OC)c(OC)c1 [Compound 2, 1,2-dimethoxy-4-prop-2-enylbenzene]
[1]
  EC50: 114 ± 20.1 µM
[2]
  activation of OR2W1: did not activate

## COc1nccnc1C(C)C [Compound 3, 2-methoxy-3-propan-2-ylpyrazine]
[1]
  EC50: 147 ± 8.64 µM

## CCCc1ccc(O)c(OC)c1 [Compound 5, 2-methoxy-4-propylphenol]
[3]; water/EtOH (60/40)
  odor threshold (OT in water/EtOH (60/40)): 1.9 ^b[35] μg/kg

## C=C(C)[C@@H]1CC=C(C)C(=O)C1 [Compound 6, (5R)-2-methyl-5-prop-1-en-2-ylcyclohex-2-en-1-one]
[1]
  EC50: 193 ± 9.52 µM
  KFO library screening response of OR8H1 (2σ-threshold): false-negative responder
  agonist validation by concentration–response relation on OR8H1: agonist of OR8H1

## CC(C)c1ccc(C=O)cc1 [Compound 7, 4-Propan-2-ylbenzaldehyde]
[4]
  response of chimp orthologue (concentration–response): responded
[1]
  EC50: 92 ± 11.7 µM
[2]
  activation of OR2W1: did not activate

## CC1=CCC(C(C)(C)S)CC1 (stereo not drawn) [Compound 8, 2-(4-methylcyclohex-3-en-1-yl)propane-2-thiol]
[4]
  response of chimp orthologue (concentration–response): responded
[1]
  EC50: 206 ± 80.8 µM

## Cc1ccc2c(c1)C=CCC2(C)C [TDN, 1,1,6-trimethyl-1,2-dihydronaphthalene]
[3]; Riesling wine
  odor (detection) threshold in Riesling wine: 2.3 µg/L
[3]
  odor threshold, originally reported: 20 µg/L
[3]; spiked model wine
  detection threshold: 2 µg/L
[4]; chimp ptOR8H1 in HEK-293, n = 3
  EC50: 37.8 ± 29.1 µM
[4]
  response of chimp orthologue (concentration–response): responded
[4]; ptOR8H1 versus human OR8H1
  efficacy lower than at the human receptor: ~7 fold
[1]
  EC50: 32 ± 6.09 µM
[5]
  response of horse orthologue to TDN: nonresponding
[6]
  receptor activation above 3σ-threshold in OR library screening: exclusively activated a single OR above a 3σ-threshold: OR8H1
